In ChEMBL document CHEMBL1154678, “beta-Lactams derived from a carbapenem chiron are selective inhibitors of human fatty acid amide hydrolase versus human monoacylglycerol lipase” (J Med Chem, 2009):

T1: Monoglyceride lipase (Homo sapiens) (UniProt Q99685)
T1 sequence (whole entry): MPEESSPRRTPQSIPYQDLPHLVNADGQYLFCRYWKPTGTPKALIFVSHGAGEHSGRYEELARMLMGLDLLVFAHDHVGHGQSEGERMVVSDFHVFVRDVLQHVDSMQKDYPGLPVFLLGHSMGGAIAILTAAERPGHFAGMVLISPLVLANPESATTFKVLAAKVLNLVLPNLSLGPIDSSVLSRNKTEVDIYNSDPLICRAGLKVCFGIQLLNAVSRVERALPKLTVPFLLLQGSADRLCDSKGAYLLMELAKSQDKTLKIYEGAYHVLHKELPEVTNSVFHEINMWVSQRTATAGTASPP

T2: Fatty-acid amide hydrolase 1 (Homo sapiens, UniProt O00519)
T2 sequence (O00519 whole entry): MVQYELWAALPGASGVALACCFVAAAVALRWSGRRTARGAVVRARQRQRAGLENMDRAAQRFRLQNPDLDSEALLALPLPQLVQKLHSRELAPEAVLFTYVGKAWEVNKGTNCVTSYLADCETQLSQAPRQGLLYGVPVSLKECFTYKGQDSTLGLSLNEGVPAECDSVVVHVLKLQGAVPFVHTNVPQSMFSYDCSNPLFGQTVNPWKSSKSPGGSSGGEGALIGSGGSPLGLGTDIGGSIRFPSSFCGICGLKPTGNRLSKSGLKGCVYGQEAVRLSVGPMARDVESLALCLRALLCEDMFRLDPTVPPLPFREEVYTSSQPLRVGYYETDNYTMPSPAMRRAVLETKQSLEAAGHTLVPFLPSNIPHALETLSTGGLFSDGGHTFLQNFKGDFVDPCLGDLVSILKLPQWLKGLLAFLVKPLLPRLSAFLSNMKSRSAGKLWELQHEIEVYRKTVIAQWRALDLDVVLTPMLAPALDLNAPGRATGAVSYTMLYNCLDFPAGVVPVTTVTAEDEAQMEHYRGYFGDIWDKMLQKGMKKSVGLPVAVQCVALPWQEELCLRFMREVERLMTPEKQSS

T3: Monoglyceride lipase (Homo sapiens, UniProt Q99685)
T3 sequence (Q99685 whole entry): T1 sequence (whole entry)

B1: Fatty-acid amide hydrolase 1 (Homo sapiens), O00519 (protein)
chain: T2 sequence (O00519 whole entry)

Legend:
[1] = biological target: T1, Monoglyceride lipase (Homo sapiens); test: Inhibition of human recombinant MGL using 2-oleoylglycerol at 100 uM by competitive hydrolysis assay
[2] = biological target: T2, Fatty-acid amide hydrolase 1; test: Inhibition of human recombinant FAAH using [3H]anandamide by competitive hydrolysis assay
In short: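 Compounds were added in DMSO, with DMSO alone as control, plus [3H]-AEA at 2 μM final, 37 °C for 10 min. The reaction was stopped on ice with cold chloroform/methanol (1:1), and the aqueous phase was counted by LSC with the buffer-only blank subtracted. IC50 is the mean of three independent experiments.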

[3] = biological target: T1, Monoglyceride lipase (Homo sapiens); test: Inhibition of human recombinant MGL using 2-oleoylglycerol at 1 uM by competitive hydrolysis assay
Monoglyceride lipase = biological target: T3, Monoglyceride lipase; test: Inhibition of human recombinant MGL using 2-oleoylglycerol by competitive hydrolysis assay
In short: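 Compounds were added in DMSO, with DMSO as control, plus [3H]-2-oleoylglycerol at 2 μM final, 37 °C for 10 min. Ice-cold chloroform/methanol (1:1) quench, and the methanol/buffer phase was counted by LSC with the blank subtracted. Results are means of three independent assays.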

[4] = substrate: C=CCCC(=O)N1C[C@@H]([C@@H](C)OC(=O)CCCc2ccccc2)C1=O; test: Hydrolytic activity of human recombinant FAAH at 15 nM by liquid scintillation counting
[5] = substrate: C=CCCC(=O)N1C[C@@H]([C@@H](C)OC(=O)CCCc2ccccc2)C1=O; test: Hydrolytic activity of human recombinant FAAH at 45 nM by liquid scintillation counting

Row | Molecule | inhibition [1] | IC50 [2] | inhibition [3] | IC50 (Monoglyceride lipase; read-out: IC50) | IC50 (Monoglyceride lipase) | Vmax [4] | Vmax [5]
1 | CC(=O)O[C@@H]1[C@@H]([C@@H](C)O)C(=O)N1C(=O)CCCc1ccccc1 | 61% | 183000 nM | – | – | – | – | –
2 | C[C@@H](OC(=O)Cc1ccc(-c2ccccc2)cc1)[C@@H]1CN(C(=O)CCCCc2ccccc2)C1=O | 25% | 236 nM | – | – | – | – | –
3 | C[C@@H](OC(=O)CCCCc1ccccc1)[C@@H]1CN(C(=O)CCCc2ccccc2)C1=O | 59% | 45 nM | – | – | – | – | –
4 | C[C@@H](OC(=O)CCCCc1ccccc1)[C@@H]1CN(C(=O)CCc2ccccc2)C1=O | 100% | 91 nM | 0% | – | – | – | –
5 | C[C@@H](OC(=O)CCCc1ccccc1)[C@@H]1CN(C(=O)CCc2ccccc2)C1=O | 100% | 49 nM | 0% | – | – | – | –
6 | C[C@@H](OC(=O)CCCc1ccccc1)[C@@H]1CN(C(=O)CCCc2ccccc2)C1=O | 100% | 30 nM | 0% | – | – | – | –
7 | CC(=O)O[C@@H]1[C@@H]([C@@H](C)O)C(=O)N1C(=O)CCc1ccccc1 | 48% | 224000 nM | – | – | – | – | –
8 | C=CCCCC(=O)N1C[C@@H]([C@@H](C)OC(=O)CCCc2ccccc2)C1=O | 85% | 10 nM | – | 8510 nM | – | – | –
9 | C=CCCC(=O)N1C(=O)[C@H]([C@@H](C)O)[C@H]1OC(C)=O | 16% | 537000 nM | – | – | – | – | –
10 | CC(=O)O[C@@H]1[C@@H]([C@@H](C)OC(=O)CCc2ccccc2)C(=O)N1C(=O)CCc1ccccc1 | 100% | 2020 nM | 0% | – | – | – | –
11 | CC(=O)O[C@@H]1[C@@H]([C@@H](C)OC(=O)CCCc2ccccc2)C(=O)N1C(=O)CCCc1ccccc1 | 100% | 3120 nM | 0% | – | – | – | –
12 | C=CCCCC(=O)N1C[C@@H]([C@@H](C)OC(=O)Cc2ccc(-c3ccccc3)cc2)C1=O | 67% | 14 nM | – | 14600 nM | – | – | –
13 | C=CCCC(=O)N1C[C@@H]([C@@H](C)O)C1=O | 89% | 7900 nM | 8% | – | – | – | –
14 | CC(=O)O[C@@H]1[C@@H]([C@@H](C)OC(=O)Cc2ccc(-c3ccccc3)cc2)C(=O)N1C(=O)CCCc1ccccc1 | 100% | 708 nM | 0% | – | – | – | –
15 | C=CCCC(=O)O[C@H](C)[C@H]1C(=O)N(C(=O)CCC=C)[C@@H]1OC(C)=O | 99% | 1900 nM | 33% | 133000 nM | – | – | –
16 | C[C@@H](OC(=O)Cc1ccc(-c2ccccc2)cc1)[C@@H]1CNC1=O | 16% | 6500 nM | – | – | – | – | –
17 | C=CCCCC(=O)O[C@H](C)[C@@H]1CN(C(=O)CCC=C)C1=O | 8% | 32 nM | – | 4720 nM | 4720 nM | – | –
18 | C[C@@H](OC(=O)CCCc1ccccc1)[C@@H]1CN(C(=O)CCCCc2ccccc2)C1=O | 39% | 449 nM | – | – | – | – | –
19 | C=CCCC(=O)N1C[C@@H]([C@@H](C)OC(=O)Cc2ccc(-c3ccccc3)cc2)C1=O | 91% | 12 nM | – | 1840 nM | – | – | –
20 | C[C@@H](OC(=O)CCc1ccccc1)[C@@H]1CN(C(=O)CCCc2ccccc2)C1=O | 54% | 57 nM | – | – | – | – | –
21 | C[C@@H](OC(=O)CCc1ccccc1)[C@@H]1CN(C(=O)CCc2ccccc2)C1=O | 100% | 157 nM | 0% | – | – | – | –
22 | C[C@@H](OC(=O)Cc1ccc(-c2ccccc2)cc1)[C@@H]1CN(C(=O)CCCc2ccccc2)C1=O | 0% | 32 nM | – | – | – | – | –
23 | C[C@@H](OC(=O)Cc1ccc(-c2ccccc2)cc1)[C@@H]1CN(C(=O)CCc2ccccc2)C1=O | 31% | 50 nM | – | – | – | – | –
24 | CC(=O)O[C@@H]1[C@@H]([C@@H](C)OC(=O)CCCc2ccccc2)C(=O)N1C(=O)CCc1ccccc1 | 100% | 960 nM | 0% | – | – | – | –
25 | CC(=O)O[C@@H]1[C@@H]([C@@H](C)OC(=O)Cc2ccc(-c3ccccc3)cc2)C(=O)N1C(=O)CCc1ccccc1 | 66% | 826 nM | – | – | – | – | –
26 | C=CCCC(=O)O[C@H](C)[C@@H]1CN(C(=O)CCC=C)C1=O | 99% | 98 nM | – | 23300 nM | – | – | –
27 | C=CCCC(=O)N1C[C@@H]([C@@H](C)OC(=O)CCCc2ccccc2)C1=O | 89% | 5 nM | – | 4060 nM | – | – | –
28 | CC(=O)O[C@@H]1[C@@H]([C@@H](C)OC(=O)CCc2ccccc2)C(=O)N1C(=O)CCCc1ccccc1 | 100% | 5120 nM | 0% | – | – | – | –
29 | C[C@@H](O)[C@@H]1CN(C(=O)CCc2ccccc2)C1=O | 8% | 409000 nM | – | – | – | – | –
30 | B1 | – | – | – | – | – | 12.8 nmol/min/mg | 11.9 nmol/min/mg
